Source: PubChem
ATG4B inh = blocks human ATG4B protease cleavage of LC3 substrate; Q9Y4P1; ATG4B cleavage of LC3-PLA2, NBD-HPC fluorescence, 1 h; inhibition, % at 8.33 µM; 0.51% of 340,000 active; AID 504462; in the data active = inhibition above about 40%
UCH37 inh = blocks the human deubiquitinase UCH37; 0.33% of 330,000 active; purified proteasome/UCH37, Ub-AMC cleavage fluorescence; AID 588478; inhibition, % (test concentration not listed);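 active = mean inhibition over replicate wells above about 20%, limit read from the data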;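 note: 0% = compound-free wells with enzyme and 100% = wells lacking proteasome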
Target sequence (Q9Y5K5 whole entry, looked up): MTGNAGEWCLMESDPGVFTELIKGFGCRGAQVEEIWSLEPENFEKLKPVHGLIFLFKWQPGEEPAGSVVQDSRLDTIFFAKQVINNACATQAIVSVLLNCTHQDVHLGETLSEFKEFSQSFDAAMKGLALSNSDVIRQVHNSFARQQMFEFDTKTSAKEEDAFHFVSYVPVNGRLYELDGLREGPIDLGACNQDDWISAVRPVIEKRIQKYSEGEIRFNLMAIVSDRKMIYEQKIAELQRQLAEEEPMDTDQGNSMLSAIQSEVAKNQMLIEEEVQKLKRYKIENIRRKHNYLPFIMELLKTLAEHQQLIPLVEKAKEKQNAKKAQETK
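Schedule: 30 min plus 25 min, room temperature / Material: human UCH37 within purified proteasomes / Technique: AMC fluorescence intensity at 355/460 nm / Buffer or medium: pH 7.4 Tris-HCl (50 mM) with ovalbumin, ATP-MgCl2, DTT / Controls: wells without proteasome as full block, compound-free enzyme plus substrate as uninhibited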
NR3A LBD binder = NR3A (human) ligand-binding domain modulation. NR3A LBD differential scanning fluorimetry, Tm shift; 0% = protein alone, 100% = glycine-bound protein. Tm shift relative to glycine control, % at 25 µM. 2.5% of 340,000 active. AID 1259313;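 active = melting temperature shift of at least 10% of the positive control shift, at one fixed dose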
NadD inh = inhibitors of Staphylococcus aureus NadD | purified NadD enzyme, colorimetric absorbance read-out | inhibition, % at 20 µM | 0.78% of 360,000 active | AID 602399; in the data active = inhibition above about 26%
SENP1 inh = blocks the human SENP1 SUMO protease catalytic domain; Q9P0U3; recombinant SENP1 catalytic domain, CyPet-SUMO1-YPet FRET cleavage; AID 624204; inhibition, % at 10 µM; 0.21% of 360,000 active;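 active = inhibition at least 30% at 10 µM, raw YFP signal under a set limit, fluorescence ratio 0.5 to 1.5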;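 note: 0% = enzyme with DMSO and 100% = no enzyme wells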
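Test system: recombinant human SENP1 catalytic domain, His6-tagged / Medium: pH 8 Tris buffer with EDTA, NaCl, BME, BSA, NP40, catalase / Also added: SUMO1 FRET substrate flanked by Cypet and Ypet, 25 nM / Times: 50 min reaction at room temperature / Signal: FRET, CFP and YFP emission / Control set: no-enzyme low control and enzyme-plus-DMSO high control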
An asterisk follows results filed as active; . = no result given. Only some compounds are listed: those with a hit (about 3.6% of all), similar ones and a draw of the others.

SMILES	ATG4B inh	UCH37 inh	NR3A LBD binder	NadD inh	SENP1 inh
COC(=O)c1ccc(C(=O)Nc2nc3cc(N)c(C)cc3s2)cc1	-5	4	36*	0	15
CCN(CC)S(=O)(=O)c1ccc(Cl)c(NC(=O)COc2ccccc2[N+](=O)[O-])c1	0	4	2	-5	-14
O=[N+]([O-])c1ccccc1/C=C/C=Nn1c(-c2ccco2)n[nH]c1=S	.	7	.	.	.
O=C(O)c1cccc2c1C(=O)c1ccccc1-2	-7	2	0	-2	1
NS(=O)(=O)c1ccc(CCNC(=O)C2CCC(CNS(=O)(=O)c3ccc(Br)s3)CC2)cc1 (stereo not given)	2	4	13*	-3	-2
Cc1ccsc1/C=N/NC(=O)c1c[nH]c2ccccc12	5	.	15*	-1	3
Nc1c(Cl)ncnc1N/N=C/c1cccc(O)c1	-5	.	24*	1	-3
O=C(Nc1ccc2nc(-c3ccc4nc[nH]c4c3)[nH]c2c1)c1cccs1	-25	0	29*	20	-2
C[C@@H]1CN([C@@H](C)CO)C(=O)Cc2cc(NC(=O)Nc3ccc(C(F)(F)F)cc3)ccc2O[C@@H]1CN(C)S(=O)(=O)c1ccc(Cl)cc1	-7	2	14*	16	-3
Cc1cccc(Nc2nnc(SCC(=O)Nc3cccc(S(=O)(=O)N4CCCCC4)c3)s2)c1	25	1	15*	16	-2
Oc1ccc(Br)cc1/C=N/NC(=S)NCCc1ccccc1	-2	.	23*	5	-27
CCN(CC)CCC(c1cc(OC)c(OC)c(OC)c1)c1c(OC)cc(OC)c2ccc(=O)oc12 (stereo not given)	-7	5	13*	-1	-8
CC(=O)Oc1ccc(C(C)=NN2CCN(Cc3ccc(C)cc3)CC2)cc1	.	6	.	.	.
COc1ccc(C(=O)Nc2ccc(NC(=O)c3cccc(OC)c3)cn2)cc1	-11	-7	38*	6	3
O=C(NN=Cc1ccc(OC(=O)c2ccccc2Cl)cc1)c1cc(O)cc(O)c1	.	22*	.	.	.
O=C(CSc1n[nH]c(-c2ccncc2)n1)Nc1ccccc1	-6	2	27*	1	1
CC(CCc1ccccc1)=NNC(=O)C(=O)Nc1cccc(Cl)c1	.	1	.	.	.
CCOC(=O)C(N)CSC1CC(=O)N(c2ccc(C(=O)OC)cc2)C1=O (stereo not given)	-2	-2	-2	0	3
O=C(CSc1nnc(NC(=O)C2CC2)s1)Nc1ccc(F)cc1	-4	0	14*	-4	1
COc1ccc(C(=O)NN=C2SCC(=O)N2Cc2ccc3c(c2)OCO3)cc1OC	.	2	.	.	.
Cc1ccc(NC(=O)Nc2ccon2)cc1	0	5	-1	-5	1
COc1ccc(-c2nn(-c3ccccc3)cc2C=NNc2ccc(S(N)(=O)=O)cc2[N+](=O)[O-])cc1OC	.	6	.	.	.
CC(=NOC(=O)c1ccc(F)cc1)c1ccc(C)cc1	.	-1	.	.	.
COc1cc(/C=N/NC(=O)c2nnn(-c3nonc3N)c2C(C)C)ccc1OCc1ccccc1	6	.	35*	17	3
CC(=NO)C(=O)NCCN1CCCCC1	.	5	.	.	.
SMILES	ATG4B inh	UCH37 inh	NR3A LBD binder	NadD inh	SENP1 inh
COc1ccccc1NCC(O)Cn1c2ccccc2c2ccccc21 (stereo not given)	22	-5	11*	3	2
O=C(O)CN1C(=O)/C(=C\c2ccccc2OCc2ccccc2)SC1=S	.	.	.	1	-1
CCn1c(C)nc2cc(C(=O)NN=C(C)c3ccc(OC)cc3O)ccc21	.	1	.	.	.
CC(C)C(=O)Nc1nnc(CSCc2ccccc2F)s1	-10	0	-1	4	-3
O=C(Nc1cccc(O)c1)c1cc2nc(-c3ccccc3)cc(-c3ccccc3)n2n1	-9	-108	20*	21	-59
Cc1nnc(NN=Cc2cccc(C(F)(F)F)c2)n1N	.	7	.	.	.
FC(F)C(F)(F)Oc1cccc(-c2n[nH]c(=S)n2Cc2ccccc2)c1	-15	1	21*	9	2
O=C(NN=Cc1cc2cc3c(cc2nc1Cl)OCCO3)c1ccccc1O	.	-58	.	.	.
CC(C)c1c(C(=O)N/N=C/c2ccc(OCc3ccccc3)cc2)nnn1-c1nonc1N	8	.	32*	15	-3
COc1cc2cc(-c3ccc(O)cc3O)nc(C)c2cc1OC	-7	7	29*	5	0
